SMILES strings stand for the structures.

One may read the IC50 as the concentration that inhibits the measured activity by half. Read a high IC50 as lower potency.

72 kDa type IV collagenase, sequence (P08253 whole entry): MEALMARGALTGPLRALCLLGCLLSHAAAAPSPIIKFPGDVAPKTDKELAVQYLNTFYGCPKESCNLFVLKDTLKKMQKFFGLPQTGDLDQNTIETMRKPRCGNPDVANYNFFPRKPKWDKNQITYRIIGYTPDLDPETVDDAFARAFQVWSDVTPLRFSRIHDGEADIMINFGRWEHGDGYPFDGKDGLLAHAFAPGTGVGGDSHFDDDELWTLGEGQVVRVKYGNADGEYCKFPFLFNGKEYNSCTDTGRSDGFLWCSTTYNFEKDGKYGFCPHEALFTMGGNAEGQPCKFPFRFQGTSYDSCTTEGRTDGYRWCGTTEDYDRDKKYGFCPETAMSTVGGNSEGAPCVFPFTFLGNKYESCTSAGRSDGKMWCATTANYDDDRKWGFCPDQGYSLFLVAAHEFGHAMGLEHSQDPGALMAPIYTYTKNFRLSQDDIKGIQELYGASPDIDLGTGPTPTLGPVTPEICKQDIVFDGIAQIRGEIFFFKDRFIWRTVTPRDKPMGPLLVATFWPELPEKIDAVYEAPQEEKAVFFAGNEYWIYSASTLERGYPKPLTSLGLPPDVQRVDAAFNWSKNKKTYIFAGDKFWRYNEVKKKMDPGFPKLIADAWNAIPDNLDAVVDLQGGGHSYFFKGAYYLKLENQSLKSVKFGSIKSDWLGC
Neutrophil collagenase, sequence (P22894 whole entry): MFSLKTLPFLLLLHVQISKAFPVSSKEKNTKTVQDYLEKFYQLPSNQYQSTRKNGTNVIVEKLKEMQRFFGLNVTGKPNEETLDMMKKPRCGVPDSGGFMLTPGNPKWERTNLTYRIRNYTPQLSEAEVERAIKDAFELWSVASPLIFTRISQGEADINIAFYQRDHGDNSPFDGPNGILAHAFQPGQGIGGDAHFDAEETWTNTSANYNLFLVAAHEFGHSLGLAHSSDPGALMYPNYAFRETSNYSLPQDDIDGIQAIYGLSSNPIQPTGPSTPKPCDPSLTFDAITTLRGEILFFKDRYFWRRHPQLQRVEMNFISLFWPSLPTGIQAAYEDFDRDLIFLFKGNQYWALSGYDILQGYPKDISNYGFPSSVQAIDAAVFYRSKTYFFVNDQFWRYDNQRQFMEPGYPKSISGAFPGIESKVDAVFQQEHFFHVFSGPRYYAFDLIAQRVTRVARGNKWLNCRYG

The first assay concerns the target 72 kDa type IV collagenase (Homo sapiens, UniProt P08253). Put plainly: Inhibition of MMP2 using (7-methoxycoumarin-4-yl)acetyl-Pro-Leu-Gly-Leu-(3-(2,4-dinitrophenyl)-L-2,3-diaminopropionyl)Ala-Arg-NH2 as substrate preincubated for 30 mins measured after 10 mins by fluorescence analysis. In a few lines: (§1)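 Activated enzyme at 2 nM preincubated with inhibitor (10 pM to 1 mM) for 30 min at 37 °C in 50 mM Tris-HCl pH 7.5, 0.2 M NaCl, 5 mM CaCl2, 20 μM ZnSO4, 0.05% Brij 35. Fluorogenic peptide substrate added (10 μL of 50 μM stock to 90 μL mix).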
In the case of `O=C1NC(=O)C(c2ccc(Oc3ccccc3)cc2)(N2CCN(CCOCCOCCOCCOCc3cn(CCF)nn3)CC2)C(=O)N1`, the IC50 was found to be 0.058 µM.

`O=C1NC(=O)C(c2ccc(Oc3ccccc3)cc2)(N2CCN(CCOCCOCCOCCOCCOCCOCCOCCOCc3cn(CCF)nn3)CC2)C(=O)N1` yielded an IC50 of 0.044 µM.

In turn, `O=C1NC(=O)C(c2ccc(Oc3ccccc3)cc2)(N2CCN(CCOCCOCCOCCOCc3cn(CCOCCOCCOCCOc4cccnc4F)nn3)CC2)C(=O)N1` yielded an IC50 of 0.202 µM.

With `O=C1NC(=O)C(c2ccc(Oc3ccccc3)cc2)(N2CCN(CCOCCOCCOCCn3cc(COC(=O)c4ccc(F)cc4)nn3)CC2)C(=O)N1`, the IC50 is 0.022 µM.

Consider `O=C1NC(=O)C(c2ccc(Oc3ccccc3)cc2)(N2CCN(CCOCCOCCOCCn3cc(CNS(=O)(=O)c4ccc(F)cc4)nn3)CC2)C(=O)N1`, for which the IC50 stood at 0.013 µM.

In turn, `CN(Cc1cn(CCOCCOCCOCCN2CCN(C3(c4ccc(Oc5ccccc5)cc4)C(=O)NC(=O)NC3=O)CC2)nn1)S(=O)(=O)c1ccc(F)cc1` displayed an IC50 of 0.012 µM.

`O=C1NC(=O)C(c2ccc(Oc3ccccc3)cc2)(N2CCN(CCOCCOCCOCCn3cc(CCCCOc4cccnc4F)nn3)CC2)C(=O)N1` gave an IC50 of 0.052 µM.

The target in the next assay is Neutrophil collagenase (Homo sapiens, UniProt P22894). Put plainly: Inhibition of MMP8 using (7-methoxycoumarin-4-yl)acetyl-Pro-Leu-Gly-Leu-(3-(2,4-dinitrophenyl)-L-2,3-diaminopropionyl)Ala-Arg-NH2 as substrate preincubated for 30 mins measured after 10 mins by fluorescence analysis. A digest of the protocol:
(§2)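 Activated enzyme at 2 nM preincubated with inhibitor (10 pM to 1 mM) for 30 min at 37 °C in 50 mM Tris-HCl pH 7.5, 0.2 M NaCl, 5 mM CaCl2, 20 μM ZnSO4, 0.05% Brij 35. Fluorogenic peptide substrate added (10 μL of 50 μM stock to 90 μL mix). Fluorescence read at ex 330/em 390 nm. Rates taken from initial 10 min; IC50 by nonlinear regression of rate versus concentration.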
On to `O=C1NC(=O)C(c2ccc(Oc3ccccc3)cc2)(N2CCN(CCOCCOCCOCCOCc3cn(CCF)nn3)CC2)C(=O)N1`, for which inhibition was half-maximal at 0.058 µM (IC50).

Regarding `O=C1NC(=O)C(c2ccc(Oc3ccccc3)cc2)(N2CCN(CCOCCOCCOCCOCCOCCOCCOCCOCc3cn(CCF)nn3)CC2)C(=O)N1`, the IC50 stood at 0.15 µM.

Molecule `O=C1NC(=O)C(c2ccc(Oc3ccccc3)cc2)(N2CCN(CCOCCOCCOCCOCc3cn(CCOCCOCCOCCOc4cccnc4F)nn3)CC2)C(=O)N1` returned an IC50 of 0.107 µM.

On to `O=C1NC(=O)C(c2ccc(Oc3ccccc3)cc2)(N2CCN(CCOCCOCCOCCn3cc(COC(=O)c4ccc(F)cc4)nn3)CC2)C(=O)N1`, for which half-maximal inhibition (IC50) required 0.027 µM.

Consider `O=C1NC(=O)C(c2ccc(Oc3ccccc3)cc2)(N2CCN(CCOCCOCCOCCn3cc(CNS(=O)(=O)c4ccc(F)cc4)nn3)CC2)C(=O)N1`, for which inhibition was half-maximal at 0.019 µM (IC50).

`CN(Cc1cn(CCOCCOCCOCCN2CCN(C3(c4ccc(Oc5ccccc5)cc4)C(=O)NC(=O)NC3=O)CC2)nn1)S(=O)(=O)c1ccc(F)cc1` registered an IC50 of 0.015 µM.

In turn, `O=C1NC(=O)C(c2ccc(Oc3ccccc3)cc2)(N2CCN(CCOCCOCCOCCn3cc(CCCCOc4cccnc4F)nn3)CC2)C(=O)N1` showed an IC50 of 0.116 µM.

The next assay deals with Collagenase 3 (Homo sapiens, UniProt P45452). As to the kind of experiment: Inhibition of MMP13 using (7-methoxycoumarin-4-yl)acetyl-Pro-Leu-Gly-Leu-(3-(2,4-dinitrophenyl)-L-2,3-diaminopropionyl)Ala-Arg-NH2 as substrate preincubated for 30 mins measured after 10 mins by fluorescence analysis. A digest of the protocol:
as §2
Take `O=C1NC(=O)C(c2ccc(Oc3ccccc3)cc2)(N2CCN(CCOCCOCCOCCOCc3cn(CCF)nn3)CC2)C(=O)N1`: the IC50 came out at 0.051 µM.

In turn, `O=C1NC(=O)C(c2ccc(Oc3ccccc3)cc2)(N2CCN(CCOCCOCCOCCOCCOCCOCCOCCOCc3cn(CCF)nn3)CC2)C(=O)N1` gave an IC50 of 0.094 µM.

Turning to `O=C1NC(=O)C(c2ccc(Oc3ccccc3)cc2)(N2CCN(CCOCCOCCOCCOCc3cn(CCOCCOCCOCCOc4cccnc4F)nn3)CC2)C(=O)N1`, the 50% inhibitory concentration (IC50) is 0.605 µM.

With `O=C1NC(=O)C(c2ccc(Oc3ccccc3)cc2)(N2CCN(CCOCCOCCOCCn3cc(COC(=O)c4ccc(F)cc4)nn3)CC2)C(=O)N1`, the concentration for half-maximal inhibition (IC50) turned out to be 0.007 µM.

`O=C1NC(=O)C(c2ccc(Oc3ccccc3)cc2)(N2CCN(CCOCCOCCOCCn3cc(CNS(=O)(=O)c4ccc(F)cc4)nn3)CC2)C(=O)N1` registered an IC50 of 0.023 µM.

In the case of `CN(Cc1cn(CCOCCOCCOCCN2CCN(C3(c4ccc(Oc5ccccc5)cc4)C(=O)NC(=O)NC3=O)CC2)nn1)S(=O)(=O)c1ccc(F)cc1`, 0.021 µM corresponded to half-maximal inhibition (IC50).

With `O=C1NC(=O)C(c2ccc(Oc3ccccc3)cc2)(N2CCN(CCOCCOCCOCCn3cc(CCCCOc4cccnc4F)nn3)CC2)C(=O)N1`, the IC50 amounted to 0.04 µM.

The target of a further assay is Matrix metalloproteinase-9 (Homo sapiens, UniProt P14780). Put plainly: Inhibition of MMP9 using (7-methoxycoumarin-4-yl)acetyl-Pro-Leu-Gly-Leu-(3-(2,4-dinitrophenyl)-L-2,3-diaminopropionyl)Ala-Arg-NH2 as substrate preincubated for 30 mins measured after 10 mins by fluorescence analysis. A digest of the protocol: as §1
Matrix metalloproteinase-9, sequence (P14780 whole entry): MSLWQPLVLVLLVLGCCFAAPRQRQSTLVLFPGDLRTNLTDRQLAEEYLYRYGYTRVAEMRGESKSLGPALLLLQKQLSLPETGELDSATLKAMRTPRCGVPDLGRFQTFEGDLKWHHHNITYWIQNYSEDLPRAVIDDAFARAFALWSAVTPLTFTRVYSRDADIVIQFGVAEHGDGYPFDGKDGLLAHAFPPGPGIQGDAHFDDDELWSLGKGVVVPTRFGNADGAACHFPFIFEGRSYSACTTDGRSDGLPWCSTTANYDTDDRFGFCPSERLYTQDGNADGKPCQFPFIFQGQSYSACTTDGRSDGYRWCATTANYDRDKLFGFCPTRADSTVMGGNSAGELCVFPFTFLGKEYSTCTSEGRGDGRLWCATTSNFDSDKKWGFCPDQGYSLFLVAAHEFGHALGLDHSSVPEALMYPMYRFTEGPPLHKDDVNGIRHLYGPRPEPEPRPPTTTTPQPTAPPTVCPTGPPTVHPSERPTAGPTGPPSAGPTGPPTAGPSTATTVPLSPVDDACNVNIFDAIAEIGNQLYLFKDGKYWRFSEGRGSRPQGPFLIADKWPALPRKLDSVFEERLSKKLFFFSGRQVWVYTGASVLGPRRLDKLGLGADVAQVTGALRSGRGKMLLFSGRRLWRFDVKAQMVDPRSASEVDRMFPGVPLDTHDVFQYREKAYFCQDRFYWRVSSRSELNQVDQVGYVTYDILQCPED
Molecule `O=C1NC(=O)C(c2ccc(Oc3ccccc3)cc2)(N2CCN(CCOCCOCCOCCOCc3cn(CCF)nn3)CC2)C(=O)N1` registered an IC50 of 0.027 µM.

Molecule `O=C1NC(=O)C(c2ccc(Oc3ccccc3)cc2)(N2CCN(CCOCCOCCOCCOCCOCCOCCOCCOCc3cn(CCF)nn3)CC2)C(=O)N1` yielded an IC50 of 0.074 µM.

`O=C1NC(=O)C(c2ccc(Oc3ccccc3)cc2)(N2CCN(CCOCCOCCOCCOCc3cn(CCOCCOCCOCCOc4cccnc4F)nn3)CC2)C(=O)N1` had an IC50 of 0.056 µM.

`O=C1NC(=O)C(c2ccc(Oc3ccccc3)cc2)(N2CCN(CCOCCOCCOCCn3cc(COC(=O)c4ccc(F)cc4)nn3)CC2)C(=O)N1` gave an IC50 of 0.023 µM.

Molecule `O=C1NC(=O)C(c2ccc(Oc3ccccc3)cc2)(N2CCN(CCOCCOCCOCCn3cc(CNS(=O)(=O)c4ccc(F)cc4)nn3)CC2)C(=O)N1` came in with an IC50 of 0.02 µM.

`CN(Cc1cn(CCOCCOCCOCCN2CCN(C3(c4ccc(Oc5ccccc5)cc4)C(=O)NC(=O)NC3=O)CC2)nn1)S(=O)(=O)c1ccc(F)cc1` returned an IC50 of 0.007 µM.

Consider `O=C1NC(=O)C(c2ccc(Oc3ccccc3)cc2)(N2CCN(CCOCCOCCOCCn3cc(CCCCOc4cccnc4F)nn3)CC2)C(=O)N1`, for which the IC50 came to 0.06 µM.
